Data published in ChEMBL document CHEMBL1140866, “New pyrazoline bearing 4(3H)-quinazolinone inhibitors of monoamine oxidase: synthesis, biological evaluation, and structural determinants of MAO-A and MAO-B selectivity” (Bioorg Med Chem, 2009).

Legend:
Mus musculus [1] = test: Antidepressant activity in albino mouse assessed as immobility time at 100 mg/kg, ip by forced swim test; assay type: functional; details: route intraperitoneal
Outline: (§1)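 Mice given compounds i.p. at 100 mg/kg in DMSO/water (1:4), about 0.1 mL, 1 h before testing; controls got 0.1 mL vehicle; n = 7–8. Housed eight per cage, 20 ± 2 °C, 12 h light/dark. Each animal did the plus-maze first, then forced swim.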

[2] = molecular target: T1, Amine oxidase [flavin-containing] B (Rattus norvegicus, UniProt P19643); test: Inhibition of MAO-B in rat liver homogenate after 60 mins by residual activity plot; assay type: tissue-based
T1 sequence (P19643 whole entry): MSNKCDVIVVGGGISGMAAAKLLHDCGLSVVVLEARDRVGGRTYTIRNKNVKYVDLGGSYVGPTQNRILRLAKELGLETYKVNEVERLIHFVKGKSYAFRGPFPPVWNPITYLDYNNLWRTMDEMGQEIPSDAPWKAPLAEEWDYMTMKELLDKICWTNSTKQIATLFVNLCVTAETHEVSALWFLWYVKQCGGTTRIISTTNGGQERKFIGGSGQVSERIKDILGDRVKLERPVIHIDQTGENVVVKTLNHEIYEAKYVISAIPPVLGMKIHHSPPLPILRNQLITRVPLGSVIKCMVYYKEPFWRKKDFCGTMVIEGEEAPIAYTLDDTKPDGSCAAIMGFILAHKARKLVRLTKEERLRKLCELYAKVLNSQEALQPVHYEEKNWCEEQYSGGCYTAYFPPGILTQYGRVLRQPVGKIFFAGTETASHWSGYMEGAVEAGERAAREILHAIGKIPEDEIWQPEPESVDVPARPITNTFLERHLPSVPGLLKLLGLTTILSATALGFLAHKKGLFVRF

[3] = molecular target: T2, Amine oxidase [flavin-containing] A (Rattus norvegicus, UniProt P21396); test: Inhibition of MAO-A in rat liver homogenate after 60 mins by Lineweaver-Burke plot; assay type: tissue-based; details: for Activity: rat, 1 h, TDE = time-dependent effect
T2 sequence (P21396 whole entry): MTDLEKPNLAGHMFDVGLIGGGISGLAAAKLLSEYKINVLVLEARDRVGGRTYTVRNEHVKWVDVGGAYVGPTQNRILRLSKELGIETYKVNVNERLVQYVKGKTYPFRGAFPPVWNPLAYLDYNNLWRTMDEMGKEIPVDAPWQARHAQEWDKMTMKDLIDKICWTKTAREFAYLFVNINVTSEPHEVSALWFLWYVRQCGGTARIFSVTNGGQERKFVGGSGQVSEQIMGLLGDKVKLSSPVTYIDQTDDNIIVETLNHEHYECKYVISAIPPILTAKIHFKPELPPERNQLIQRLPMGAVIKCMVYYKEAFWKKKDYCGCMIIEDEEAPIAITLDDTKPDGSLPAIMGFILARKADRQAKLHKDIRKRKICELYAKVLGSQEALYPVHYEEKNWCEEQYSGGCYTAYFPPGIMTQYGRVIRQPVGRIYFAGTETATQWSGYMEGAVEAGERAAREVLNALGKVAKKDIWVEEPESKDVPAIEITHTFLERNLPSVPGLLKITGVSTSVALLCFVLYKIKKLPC

Mus musculus [4] = test: Anxiolytic activity in albino mouse assessed as total number of entries into arms at 100 mg/kg, ip by plus-maze test; assay type: functional; details: route intraperitoneal; outline: as §1
Mus musculus [5] = test: Anxiolytic activity in albino mouse assessed as time spent on closed arm at 100 mg/kg, ip by plus-maze test; assay type: functional; set-up: unit not given here; details: route intraperitoneal; outline: as §1
[6] = molecular target: T1, Amine oxidase [flavin-containing] B; test: Inhibition of MAO-B in rat liver homogenate after 60 mins by Lineweaver-Burke plot; assay type: tissue-based; details: for Activity: rat, 1 h, TDE = time-dependent effect
[7] = molecular target: T2, Amine oxidase [flavin-containing] A; test: Inhibition of MAO-A in rat liver homogenate after 60 mins by residual activity plot; assay type: tissue-based

IC50 [2] [µM] | Ki [3] [µM] | Activity [3] | Ki [6] [µM] | Activity [6] | IC50 [7] [µM] | Structure (SMILES) | Activity (Mus musculus [1]) [%] | arm entries (Mus musculus [4]) [entries] | Activity (Mus musculus [5])
1.15 | 5.1 | tde | 0.16 | tde | 468 | Cn1c(N/N=C(/C=C/c2cccc(Cl)c2)c2ccccc2)nc2ccccc2c1=O | 54.57 | 3.15 | 246.87
400 | 80.1 | tde | 125 | tde | 31.6 | Cn1c(N/N=C(/C=C/c2ccco2)c2ccc(Cl)cc2)nc2ccccc2c1=O | 67.88 | 6.75 | 219.5
419 | 70.3 | tde | 90.5 | tde | 34.2 | COc1ccc(C(/C=C/c2ccco2)=N\Nc2nc3ccccc3c(=O)n2C)cc1 | 80.38 | 4.63 | 237.25
470 | 30.2 | tde | 64.6 | tde | 30.5 | Cc1ccc(/C=C/C(=N/Nc2nc3ccccc3c(=O)n2C)c2ccccc2)cc1 | 79.25 | 6.37 | 216.12
70.8 | 130 | tde | 90.7 | tde | 415 | Cc1ccc(C2=NN(c3nc4ccccc4c(=O)n3C)C(c3cccs3)C2)cc1 (stereo not drawn) | 74.14 | 5.14 | 188.14
429 | 80.1 | tde | 30.6 | tde | 29 | CCOc1ccc(/C=C/C(=N/Nc2nc3ccccc3c(=O)n2C)c2ccccc2)cc1 | 90.23 | 5.75 | 218.88
399 | 1.15 | tde | 10.6 | tde | 9.05 | COc1ccc(/C=C/C(=N/Nc2nc3ccccc3c(=O)n2C)c2ccccc2)cc1 | 86.75 | 4.5 | 225.38
470 | 90.7 | tde | 65.1 | tde | 68 | COc1ccc(/C=C/C(=N/Nc2nc3ccccc3c(=O)n2C)c2ccccc2)cc1OC | 130.57 | 5.63 | 209.63
2.03 | 6.8 | tde | 1.48 | tde | 418 | COc1ccc(C2=NN(c3nc4ccccc4c(=O)n3C)C(c3ccco3)C2)cc1 (stereo not drawn) | 69 | 5.57 | 226
120 | 30.2 | tde | 78.3 | tde | 3.42 | Cn1c(=S)[nH]c2ccccc2c1=O |  |  | 
27.6 | 65.3 | tde | 25.6 | tde | 420 | Cn1c(N2N=C(c3ccc(Cl)cc3)CC2c2cccs2)nc2ccccc2c1=O (stereo not drawn) | 61.83 | 2.29 | 244.5
77.1 | 140 | tde | 88.6 | tde | 410 | Cc1ccc(C2=NN(c3nc4ccccc4c(=O)n3C)C(c3ccco3)C2)cc1 (stereo not drawn) | 64 | 9 | 208.57
7.22 | 28.7 | tde | 9.25 | tde | 450 | Cn1c(N2N=C(c3ccc(Cl)cc3)CC2c2ccco2)nc2ccccc2c1=O (stereo not drawn) | 74 | 4.86 | 204
419 | 190 | tde | 188 | tde | 33.2 | Cc1ccc(C(/C=C/c2cccs2)=N\Nc2nc3ccccc3c(=O)n2C)cc1 | 65.57 | 5.57 | 204.71
416 | 28.2 | tde | 69.1 | tde | 28 | Cn1c(N/N=C(/C=C/c2cccs2)c2ccc(Cl)cc2)nc2ccccc2c1=O | 50.39 | 8.5 | 162.17
299 | 185 | tde | 184 | tde | 27.2 | COc1ccc(C(/C=C/c2cccs2)=N\Nc2nc3ccccc3c(=O)n2C)cc1 | 49.29 | 8 | 206.29
21.2 | 25.2 | tde | 18.6 | tde | 37.4 | Cn1c(NN)nc2ccccc2c1=O |  |  | 
320 | 181 | tde | 179 | tde | 90.8 | Cc1ccc(C(/C=C/c2ccco2)=N\Nc2nc3ccccc3c(=O)n2C)cc1 | 82.43 | 5.14 | 238.67
415 | 34.2 | tde | 70.5 | tde | 35.1 | Cn1c(N/N=C(/C=C/c2ccccc2)c2ccccc2)nc2ccccc2c1=O | 55.43 | 5.37 | 191
487 | 40.3 | tde | 69.6 | tde | 30.5 | Cn1c(N/N=C(/C=C/c2ccc(Br)cc2)c2ccccc2)nc2ccccc2c1=O | 65.57 | 3.87 | 218.71
378 | 1.05 | tde | 7.8 | tde | 3.56 | Cn1c(N/N=C(/C=C/c2ccc(Cl)cc2)c2ccccc2)nc2ccccc2c1=O | 125.86 | 2.51 | 284.2
410 | 9.9 | tde | 25.2 | tde | 9.46 | Cn1c(N2N=C(c3ccccc3)CC2c2ccccc2)nc2ccccc2c1=O (stereo not drawn) | 27 | 4.37 | 222.27
15.2 | 25.3 | tde | 16.3 | tde | 440 | COc1ccc(C2=NN(c3nc4ccccc4c(=O)n3C)C(c3cccs3)C2)cc1 (stereo not drawn) | 61.13 | 5.13 | 248.5
 | 8.5 |  | 3.36 |  |  | C#CCN(C)Cc1ccccc1 [PARGYLINE] |  |  | 
